Assay outcomes from PubChem BioAssay.
A selection: hits, their analogues and other compounds. The true share with any hit is near 2.2%.
HIV Env fusion – HIV envelope-mediated fusion inhibition | 360,000 compounds, 1.1% hits | HeLa-JRFL Env/CEM21 cell fusion, luciferase | AID 651610 | inhibition, % at 12.3 µM;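 active = mean replicate inhibition score of at least 50 and every replicate individually at or above 50; inconclusive = only one of the two criteria met; inactive = mean below 50 and not all replicates reaching 50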;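 note: 0% = plate neutral controls and 100% = maraviroc near 300 nM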
ERp5 inh – ERp5 (human) disulfide isomerase inhibition; ERp5 insulin aggregation, absorbance 650 nm, 90 min; inhibition, % at 9.99 µM; 350,000 compounds, 0.05% hits; Q15084;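 active = mean replicate inhibition above about 25%, with every replicate also reaching it, limit read from the data, passing the limit was not always enough; inconclusive = only one of those two criteria met; inactive = neither criterion met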
PvdQ inh – blocks Pseudomonas aeruginosa PvdQ acylase activity | 340,000 compounds, 0.063% hits | inhibition, % at 10 µM | purified PvdQ acylase, fluorescence plate reader; in the data active = inhibition above about 30%, passing the limit was not always enough; inconclusive = no clear call, values can overlap the other calls;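 note: 0% = vehicle neutral wells and 100% = reference inhibitor wells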
Ecoli rRNA inh – inhibitors of bacterial rRNA selective over humanized ribosomes; E. coli WT GFP vs humanized-ribosome RFP mutants, fluorescence, 24 h; stronger effect = lower value; DMSO median 0, no signal -100; GFP signal change (wild-type ribosome), % (no concentration beside the values); 350,000 compounds, 1.6% hits; AID 720706;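 active = significant combined selectivity score with lowered wild-type GFP, culture density cut under 30%, mutant RFP and density less affected; inactive = any of these conditions unmet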
PDI turbidity – blocks human protein disulfide isomerase activity. PDI insulin aggregation turbidity, A650, 90 min. P07237. 350,000 compounds, 0.052% hits. AID 588391. inhibition, % at 10 µM;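 active = mean inhibition across replicates of 30% or more, whatever share of single replicates reach that level; inconclusive = mean inhibition below 30% while every single replicate reaches 30%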
Target sequence (P07237 whole entry, looked up): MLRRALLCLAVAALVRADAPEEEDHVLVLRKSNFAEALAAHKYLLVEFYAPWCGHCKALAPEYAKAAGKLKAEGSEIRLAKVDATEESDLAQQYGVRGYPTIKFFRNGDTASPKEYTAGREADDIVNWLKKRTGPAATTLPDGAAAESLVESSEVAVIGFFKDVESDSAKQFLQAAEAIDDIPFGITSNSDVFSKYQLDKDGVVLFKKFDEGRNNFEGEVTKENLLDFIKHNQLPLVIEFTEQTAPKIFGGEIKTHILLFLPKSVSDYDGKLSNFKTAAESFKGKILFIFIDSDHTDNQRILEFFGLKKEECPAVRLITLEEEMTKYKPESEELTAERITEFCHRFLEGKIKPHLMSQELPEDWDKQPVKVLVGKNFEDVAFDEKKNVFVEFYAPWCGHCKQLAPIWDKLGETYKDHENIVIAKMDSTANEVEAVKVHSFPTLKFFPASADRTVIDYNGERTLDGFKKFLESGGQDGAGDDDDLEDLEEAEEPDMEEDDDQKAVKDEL
FN deposition inh – fibronectin deposition inhibition; 350,000 compounds, 0.086% hits; inhibition, % at 12.6 µM; AH1F fibroblasts, Alexa488-fibronectin deposition fluorescence, overnight; AID 743247;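 active = mean inhibition across replicates of 30% or more, regardless of how many single replicates reach that level; inconclusive = mean under 30% yet at least half of replicates reach 30%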;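 note: positive control wells lacked labelled fibronectin entirely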
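Material: AH1F fibroblast monolayer depositing Alexa488-labelled fibronectin into matrix | Input: 10000 AH1F cells/well | Medium: DMEM plus 2% serum, read in PBS | Reagent: Alexa488-fibronectin, 24 nM final in well | Compound dosing: One dose per compound, pinned | Schedule: 1 h adhesion, overnight exposure | Measured by: Fluorescence at 485 nm excitation, 525 nm emission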
AID977621 – wild-type E. coli growth inhibition versus H69 humanized strain – H69 mutant RFP, wild-type GFP, cherry-pick, dose response. shares compounds with Ecoli rRNA inh. fluorescence, 24 h. activity change, negative = inhibition at 50 µM. 1,900 tested, under 10 active. AID 977621;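 active = Wild-type ribosome reporter drop at least double the humanized mutant ribosome reporter drop, growth loss under a set limit; inconclusive = no clear call, values can overlap the other calls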;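 note: wild-type GFP and H69 mutant RFP strains grown together 50/50 in each well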
AID977628 – growth of wild-type and h24-humanized E. coli strains – h24 mutant RFP vs wild-type GFP, cherry-pick, dose response. shares compounds with Ecoli rRNA inh. E. coli WT GFP strain growth, fluorescence, 24 h. activity change, negative = inhibition at 50 µM. 1,900 tested, under 10 active. AID 977628;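 active = compound lowering the normal-ribosome reporter at least twice as much as the humanized-ribosome reporter, growth loss under a set limit; inconclusive = no clear call, values can overlap the other calls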;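 note: wild-type GFP and h24 humanized RFP strains co-cultured 1 to 1 per well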
* = called active by the depositor; ? = inconclusive; . = not tested or not shown; [ ] = dose if it differs, or a comment.

SMILES | HIV Env fusion | ERp5 inh | PvdQ inh | Ecoli rRNA inh | PDI turbidity | FN deposition inh | AID977621 | AID977628
CC(c1nc2ccccc2[nH]1)n1c(-c2ccncc2)nc2ccccc21 (stereo unspecified) | 5.1 | 1.5 | . | -1.3 | . | 7.6 | . | .
Cc1ccccc1C(=O)N1CCN(c2ccc(NC(=O)c3ccc4c(c3)OCCO4)cc2)CC1 | 46.8 | -3.4 | -6.6 | -2.0 | -6.4 | -10.6 | . | .
CC(C)NC(=O)N(C)C[C@H]1Oc2ccc(NC(=O)Nc3ccc(F)cc3)cc2CC(=O)N([C@@H](C)CO)C[C@@H]1C | 9.8[16.7 µM] | -1.9 | . | 2.0 | . | . | . | .
CCNC(=O)Nc1ccc2c(c1)C(=O)N(C)[C@@H]1CC[C@H](CC(=O)NCC3CC3)O[C@H]1CO2 | 19.2[16.7 µM] | . | . | 0.6 | . | 11.0 | . | .
C[C@H]1CN([C@@H](C)CO)C(=O)c2cccc(NC(=O)Nc3ccc(C(F)(F)F)cc3)c2O[C@H]1CN(C)S(C)(=O)=O | . | 0.2 | . | -10.2 | . | 6.5 | . | .
C/C=C/c1ccc2c(c1)[C@@H]1[C@@H](CCN1S(=O)(=O)c1ccccc1OC)[C@H](CO)N2C | . | . | . | -21.3* | . | 0.5 | . | ?
Cc1ccc(CC2C(=O)N(c3cc(Cl)ccn3)C(=O)C2C)cc1 (stereo unspecified) | -0.6 | 8.8 | -11.0 | -20.4* | -5.4 | 1.9 | -19.6 | ?
CCS(=O)(=O)Nc1ccc2c(c1)C(=O)N(C)C[C@@H](OC)[C@H](C)CN(C(=O)C1CCC1)[C@@H](C)CO2 | -1.2[16.7 µM] | 0.3 | . | 0.4 | . | . | . | .
Cc1cc(Br)c2nc(-c3ccc(Cl)cc3)c(Cc3cccc(Cl)c3)n2c1 | -21.6 | -0.4 | . | -18.9* | . | -6.3 | ? | ?
CN1CCN(CC(=O)c2cc(C(C)(C)C)c(O)c(C(C)(C)C)c2)CC1 | 20.6 | 1.5 | -10.1 | -30.6* | 8.4 | -3.8 | -2.77 | -9.31
c1ccc2c(c1)nc(N1CCCCCC1)c1ccccc12 | 14.3 | 1.7 | 5.9 | -30.6* | -1.0 | -3.2 | -21.5 | .
COc1ccc2c(CC(=O)NCc3ccc4c(c3)OCO4)coc2c1 | . | 2.3 | 7.3 | -25.4* | 9.2 | . | 2.26 | ?
O=C(c1ccccc1)c1ccc2nc(-c3ccc(NC(=O)c4ccccc4Br)cc3)[nH]c2c1 | . | 3.8 | -6.8 | -17.1* | -0.4 | . | . | -13
O=C(CSCc1c(Cl)cccc1Cl)NCc1ccccn1 | 12.0 | 0.0 | -12.4 | -22.8* | 5.8 | -4.1 | -5.63 | -2.1
CCCNC(=O)C[C@@H]1CC[C@H]2[C@H](COc3ccc(NC(=O)C4CCCC4)cc3C(=O)N2C)O1 | -3.0[16.7 µM] | 5.0 | . | -2.1 | . | 0.7 | . | .
O=C(O)CCN(Cc1ccccc1)S(=O)(=O)c1ccc(Cl)cc1F | -3.3 | -3.4 | -11.1 | -20.2* | -1.0 | -0.3 | -5.93 | ?
CC(=O)Nc1ccc(Nc2nc(C)c([N+](=O)[O-])c(N(C)c3ccccc3)n2)cc1 | 6.2 | -6.2 | 5.8 | -43.9* | 1.9 | 1.0 | ? | ?
CC(C)NC(=O)N(C)C[C@H]1Oc2ccc(N)cc2CC(=O)N(C)C[C@@H]1C | . | . | . | 3.3 | . | -2.0 | . | .
CCOC(=O)CCSc1n[nH]c(=S)s1 | -11.7 | 6.0 | -4.9 | -20.7* | -3.5 | -1.0 | -14.4 | -2.74
COc1cccc(NC(=O)C(C)SCc2ccccc2)c1 (stereo unspecified) | 16.4 | 4.1 | -6.0 | -25.0* | -3.3 | 1.0 | -0.154 | 0.989
COCCn1c(SCC(=O)Nc2ccccc2OC)nc2ccccc21 | -5.9 | -0.2 | -2.1 | -23.7* | -5.8 | -4.8 | -3 | ?
O=c1[nH]c(=O)n(C2OC(CO)C(O)C2O)cc1F (stereo unspecified) | . | . | -21.9 | . | -8.2 | . | . | .
CC1CC(C)CN(C(=O)C2CCCN(S(=O)(=O)c3cccc4nonc34)C2)C1 (stereo unspecified) | . | . | 5.6 | . | -4.6 | . | . | .
C[C@H](CO)N1C[C@H](C)[C@H](CN(C)C(=O)Nc2ccc(C(F)(F)F)cc2)Oc2ccc(NC(=O)Nc3cccc4ccccc34)cc2C1=O | . | -1.0 | . | -10.5 | . | . | . | .
O=C1CS/C(=N/N=C/c2ccncc2)N1 | 3.9 | -2.4 | . | 5.5 | -5.2 | -6.6 | . | .
SMILES | HIV Env fusion | ERp5 inh | PvdQ inh | Ecoli rRNA inh | PDI turbidity | FN deposition inh | AID977621 | AID977628
COCC(=O)N1[C@H](CO)[C@@H](c2ccc(C3=CCCCC3)cc2)[C@@H]1C#N | -8.2[16.7 µM] | -10.6 | . | 2.3 | . | -8.3 | . | .
CC1CCCN(C(=O)C(C)Nc2cc(Cl)ccc2N2CCOCC2)C1 (stereo unspecified) | 0.9 | 4.3 | -9.9 | -29.1* | -1.3 | 5.6 | ? | .
O=C(NCCc1ccc(Cl)cc1)c1ccc2nc[nH]c2c1 | 9.9 | 2.7 | -3.9 | -31.8* | -3.8 | . | . | ?
C[C@H]1CN(C)C(=O)Cc2ccccc2O[C@H]1CN(C)S(C)(=O)=O | . | . | . | 3.0 | . | . | . | .
O=C(Nc1cccnc1)c1sc2cccc(F)c2c1Cl | -5.2 | -4.4 | -12.1 | -19.9* | -9.7 | 4.3 | -8.16 | -2.74
CCCCN(C)CCNC(=O)c1cc2cc3ccc(OC)cc3nc2o1 | -19.9 | 1.4 | -69.2 | -3.4 | -13.3 | 1.2 | . | .
O=C1CN(Cc2ccc(F)cc2)C[C@@H]2[C@H](c3ccc(-c4ccccc4)cc3)[C@@H](CO)N12 | . | 2.7 | . | 5.0 | . | . | . | .
O=C1C=C(N2CCOCC2)c2cccc3cccc1c23 | 27.0 | 9.9 | . | -16.1 | 7.9 | 2.8 | . | .
O=C(C[C@H]1CC[C@@H]2[C@H](COC[C@@H](O)CN2Cc2ccncc2)O1)NCC1CC1 | . | -2.0 | . | 1.7 | . | -5.8 | . | .
COc1ccc2cc(CO)c3cc(OC)c(OC)cc3c2c1 | 12.4 | 0.2 | -15.6 | -28.1* | -6.5 | 5.3 | -1.77 | .
NS(=O)(=O)c1ccc(NC(=O)c2cc(Cl)sc2Cl)cc1 | 4.2 | 1.1 | 9.9 | -25.0* | -2.4 | 11.2 | -0.143 | -6.11
CO[C@H]1CN(C)C(=O)c2cc(NC(=O)Cc3ccccc3)ccc2OC[C@H](C)NC[C@@H]1C | -1.2[16.7 µM] | 3.6 | . | 4.4 | . | -17.2 | . | .
COc1ccc2c3c([nH]c2c1)[C@H](CO)N(C(=O)NC(C)C)CC31CCN(C(=O)c2ccncc2)CC1 | . | . | . | 0.6 | . | . | . | .
Cc1cc(C)c(C)c(S(=O)(=O)N2CCNCC2)c1C | -6.8 | -2.5 | -9.9 | 10.6 | -0.9 | -3.0 | . | .
